From ChEMBL document CHEMBL1149704, “Virtual screening application of a model of full-length HIV-1 integrase complexed with viral DNA” (Bioorg Med Chem Lett, 2007)

How the values were obtained:
[1] = target: T1, Human immunodeficiency virus type 1 integrase (Human immunodeficiency virus 1, UniProt Q7ZJM1); assay: Inhibition of HIV1 integrase 3' processing activity
Method in brief: (§1)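 Hits from the electrochemiluminescent screen were confirmed in a gel-based assay with Mg2+. IC50 values were determined separately for 3'-processing and strand transfer.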

[2] = target: T1, Human immunodeficiency virus type 1 integrase; assay: Inhibition of HIV1 integrase by BioVeris assay
Method in brief: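 Electrochemiluminescent high-throughput screen measuring HIV-1 integrase strand transfer in the presence of Mg2+, with ruthenium-labelled reagents.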

[3] = target: T1, Human immunodeficiency virus type 1 integrase; assay: Inhibition of HIV1 integrase strand transfer activity; method in brief: as §1

T1 sequence (Q7ZJM1 whole entry): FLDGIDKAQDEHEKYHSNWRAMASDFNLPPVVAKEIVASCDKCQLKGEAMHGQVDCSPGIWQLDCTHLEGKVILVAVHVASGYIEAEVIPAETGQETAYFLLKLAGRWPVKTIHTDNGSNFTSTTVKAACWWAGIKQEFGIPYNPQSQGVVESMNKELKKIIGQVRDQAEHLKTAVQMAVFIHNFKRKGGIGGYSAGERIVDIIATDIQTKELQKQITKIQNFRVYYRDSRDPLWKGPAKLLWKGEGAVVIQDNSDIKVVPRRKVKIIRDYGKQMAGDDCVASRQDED

Row | IC50 [1] | IC50 [2] | IC50 [3] | SMILES
1 | 295 µM | 670 µM | – | CC(C)n1nc(C(=O)NN/C(=C/CC(=O)O)c2ccc(Br)cc2)c2ccccc2c1=O
2 | > 333 µM | 37 µM | > 333 µM | O=C(O)CCC(=O)Nc1ccccc1-c1ccccc1NC(=O)CCC(=O)O
3 | 155 µM | 780 µM | 120 µM | O=C(O)COc1ccccc1/C=N/NC(=O)CSc1nc2ccccc2[nH]1
4 | 65 µM | 113 µM | 49 µM | C=C(NNC(=O)C1CC1c1ccccc1)c1cccc(NC(=O)C2CCCCC2C(=O)O)c1 (stereo unspecified)
5 | 120 µM | 141 µM | 70 µM | C=C(NNC(=O)c1c[nH]c2ccccc12)c1cccc(NC(=O)CCCC(=O)O)c1
6 | > 333 µM | 182 µM | > 333 µM | C=C(NNC(=O)C(C)Oc1ccccc1Cl)c1cccc(NC(=O)C2CCCCC2C(=O)O)c1 (stereo unspecified)
7 | 204 µM | 292 µM | 114 µM | C=C(NNC(=O)Cc1ccc(O)cc1)c1ccc(NC(=O)CCC(=O)O)cc1
8 | 87 µM | 121 µM | 57 µM | Cc1n[nH]c(O)c1C(c1ccc(-c2ccc(Cl)c(C(=O)O)c2)o1)c1c(O)n[nH]c1C
9 | 121 µM | 580 µM | 54 µM | Cc1[nH]nc(O)c1CC(=O)N/N=C/c1ccccc1OCC(=O)O
